Assay results of several laboratories.
Each line is one published result; the experiments were not run side by side.
Matrix: plasma

CC(C)n1cc(C#N)c2cc(-n3cc(C(=O)O)cn3)ccc21  half-life (human; oral, 200 mg, single dose, fed, healthy volunteers): 15 h
C[C@@H](Nc1cc(F)cc(F)c1)c1cc(C(=O)N(C)C)cc2c(=O)cc(N3CCOCC3)oc12  half-life (human; oral, 60 mg, patients): 5.2 h
C#C[C@]1(COP(=O)(O)OP(=O)(O)OP(=O)(O)O)O[C@@H](n2cnc3c(N)nc(F)nc32)C[C@@H]1O  half-life (human; oral, 15 mg, single dose): 161 h
CO[C@H]1CC[C@H](N2C(=O)CNc3ncc(-c4ccc(C(C)(C)O)nc4)nc32)CC1  half-life (human; oral, 60 mg, patients): 5.64 h
COCCOc1cnc2ccn([C@H](C)c3nnc4c(F)cc(-c5cnn(C)c5)cn34)c(=O)c2c1  half-life (human; oral, 300 mg, multiple doses, once daily, patients): 9.7 h
CO[C@@H]1[C@H](OC(=O)N2CC(CCN3CCOCC3)C2)CC[C@]2(CO2)[C@H]1[C@@]1(C)O[C@@H]1CC=C(C)C  half-life (human; subcutaneous, 3.6 mg, single dose, healthy volunteers): 0.47 h
CC(C)(C)N/[N+]([O-])=N/OC1CCN(c2ccc(C#N)cn2)CC1  half-life (male human; oral, single dose, healthy volunteers): 46 to 78 h
Cn1cc(-c2ccc(S(=O)(=O)[C@@H]3C[C@@H](C(=O)NC4(C#N)CC4)N(C(=O)C4(C(F)(F)F)CC4)C3)c(C(F)(F)F)c2)cn1  half-life (human; oral, 100 mg, single dose, fed, healthy volunteers): 8.8 h
CS(=O)(=O)CCC#N  half-life (human; oral, 100 mg, multiple doses, once daily): 16 h
CCNCCCNC/C=C\CNCCCNCC  half-life (human; intravenous, 100 mg, patients, infusion): 0.19 h
CO[C@H]1/C=C\C=C(/C)C(=O)NC2=CC(=O)C(NCCN(C)C)=C(C[C@@H](C)C[C@H](OC)[C@H](O)[C@@H](C)/C=C(\C)[C@@H]1OC(N)=O)C2=O  half-life (human; intravenous, patients, infusion): 22.3 h
C[C@@H](c1ccc2nccn2c1)n1nnc2ncc(-c3cnn(C)c3)nc21  half-life (human; oral, 200 mg): 4.2 h
Cc1nc(-c2cn3c(n2)-c2ccc(-c4cnn(C(C)(C)C(N)=O)c4)cc2OCC3)n(C(C)C)n1  half-life (human; oral, 6 mg, patients): 22.4 h
O=C(/C=C/c1cccc(S(=O)(=O)Nc2ccccc2)c1)NO  half-life (human; intravenous, 1900 mg/m², patients): 1.43 h
CC(C)(O)c1cc(Nc2cc(Oc3cn(C4CC4)nc3C3CCOCC3)ccn2)ccn1  half-life (human; oral, patients): 6.7 h
NS(=O)(=O)NCCNc1nonc1C(=NO)Nc1ccc(F)c(Br)c1  half-life (human; oral, 100 mg, multiple doses, twice daily, steady state, patients): 3.3 h
c1cnc2ccc(Nc3nc(NC4CC4)c4nc[nH]c4n3)cc2c1  half-life (human; oral, 800 mg/m², patients): 6 h
COc1ccc([C@@H]2CN(C(=O)[C@@H](O)CO)C[C@@]2(C)[C@@H](C)O)cc1OC1CN(c2ccc(C)cn2)C1  half-life (human; oral, 30 mg, single dose, healthy volunteers): 12.3 h
CC(C)(O)c1ccccc1-c1ccc2[nH]c(/C=C/c3ccc(C(F)(F)F)cc3)nc2c1  half-life (male human; oral, 225 mg, single dose, fasted, healthy volunteers): 85.9 h
